Reference: ChEMBL document CHEMBL3576798, “Depsipeptide companeramides from a Panamanian marine cyanobacterium associated with the coibamide producer” (J Nat Prod, 2015)
The source made the active and inactive calls. The rule behind the calls is not given here.

Tests used:
Plasmodium falciparum [1] = assay: Antiplasmodial activity against chloroquine-resistant Plasmodium falciparum 7G8 in human erythrocyte after 72 hrs by SYBR Green I assay; format: functional, organism-based; conditions: 7G8, 72 h
In short: (§1)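 Asynchronous parasites grown in human erythrocytes at 2% hematocrit in RPMI 1640 with 0.5% Albumax, 45 μg/L hypoxanthine, 50 μg/L gentamicin. Samples (10 mM stock in sterile water) serially diluted in medium, quadruplicate wells at 0.2% parasitemia, 2% hematocrit; 72 h at 37 °C. Lysis buffer with SYBR Green I added, 1 h rt dark, fluorescence ex 497/em 520 nm; IC50 by nonlinear regression of logistic dose–response curves.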

MDA-MB-231 = assay: Cytotoxicity against human MDA-MB-231 cells at 1 uM after 24 hrs by MTT assay; format: functional, cell-based
In short: (§2)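 MTT viability assay; cells seeded at 3000 per well the day before treatment, kept under standard growth conditions. Compounds dissolved in 100% DMSO (stored −20 °C), final DMSO at most 0.1%. Viability relative to vehicle-treated cells set as 100%; coibamide A (30 nM) as control cancer cell toxin.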

Plasmodium falciparum [2] = assay: Antiplasmodial activity against chloroquine-resistant Plasmodium falciparum Dd2 in human erythrocyte after 72 hrs by SYBR Green I assay; format: functional, organism-based; conditions: Dd2, 72 h; in short: as §1
NCI-H460 = assay: Cytotoxicity against human NCI-H460 cells at 1 uM after 24 hrs by MTT assay; format: functional, cell-based; in short: as §2
SF-295 = assay: Cytotoxicity against human SF295 cells at 1 uM after 24 hrs by MTT assay; format: functional, cell-based; in short: as §2
SK-OV-3 = assay: Cytotoxicity against human SKOV3 cells at 1 uM after 24 hrs by MTT assay; format: functional, cell-based; in short: as §2
Plasmodium falciparum [3] = assay: Antiplasmodial activity against chloroquine-sensitive Plasmodium falciparum D6 in human erythrocyte after 72 hrs by SYBR Green I assay; format: functional, organism-based; conditions: D6, 72 h; in short: as §1

| Compound | IC50 (Plasmodium falciparum [1]) | Activity (MDA-MB-231) | IC50 (Plasmodium falciparum [2]) | Activity (NCI-H460) | Activity (SF-295) | Activity (SK-OV-3) | IC50 (Plasmodium falciparum [3]) |
| --- | --- | --- | --- | --- | --- | --- | --- |
| C#CCCC[C@H]1NC(=O)[C@H](C(C)C)N(C)C(=O)[C@H](C)NC(=O)[C@H](CC(C)C)N(C)C(=O)[C@@H]2CCCN2C(=O)[C@H]([C@H](C)CC)NC(=O)[C@H](C(C)C)N(C)C(=O)[C@H]([C@H](C)CC)NC(=O)[C@@H](C)N(C)C(=O)[C@H](C(C)C)OC(=O)[C@H]1C | 1100 nM | inactive | 1000 nM | inactive | inactive | inactive | 570 nM |
| C#CCCC[C@H]1NC(=O)[C@H](C(C)C)N(C)C(=O)[C@H](C(C)C)NC(=O)[C@@H](C)N(C)C(=O)[C@@H]2CCCN2C(=O)[C@H]([C@H](C)CC)NC(=O)[C@H](C(C)C)N(C)C(=O)[C@H](C(C)C)NC(=O)[C@H](C)N(C)C(=O)[C@H](C(C)C)OC(=O)[C@H]1C | 700 nM |  | 230 nM |  |  |  | 220 nM |
